Reference: ChEMBL document CHEMBL5126630, “Optimization of the Prodrug Moiety of Remdesivir to Improve Lung Exposure/Selectivity and Enhance Anti-SARS-CoV-2 Activity” (J Med Chem, 2022)
The source made the active and inactive calls. The calls are words filed in the database; no cut-off is given here.

How the values were obtained:
[1] = Stability in mouse plasma assessed as half life; assay type: ADME, cell-free
[2] = Stability in mouse microsomes assessed as half life; assay type: ADME, Microsome
[3] = Stability in hamster microsomes assessed as half life; assay type: ADME, Cricetulus griseus, Microsome; settings: chinese hamster
[4] = Stability in hamster plasma assessed as half life; assay type: ADME, cell-free, Cricetulus griseus; settings: chinese hamster
[5] = Stability in human microsomes assessed as half life; assay type: ADME, Microsome
[6] = Stability in human plasma assessed as half life; assay type: ADME, cell-free
[7] = Drug metabolism in hamster blood assessed as NTP metabolite formation at 10 mg/kg, iv measured upto 24 hrs by LC-MS/MS analysis; assay type: ADME, organism-based, Cricetulus griseus; settings: chinese hamster, in vivo
Summary of the method: (§1)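 Female catheterized hamsters were dosed 10 mg/kg iv at 2 mg/mL; remdesivir was in 15% cyclodextrin at pH 3–3.5 and the prodrug in cyclodextrin or albumin. Two per group were sacrificed at 0.5–24 h. Tissues were homogenized in 70% methanol with internal standard. NTP was measured by ion-pairing LC-MS/MS (dimethylhexylamine/ammonium formate mobile phase), negative-ion MRM, against 10-point 5–5000 ng/mL standards. Exposure was reported as AUC.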

[8] = Prodrug activation in human Calu-3 cells assessed as ALA release at 10 uM measured upto 12 hrs by LC-MS analysis; assay type: cell-based; settings: calu-3, 12 h
Summary of the method: (§2)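 Calu-3 cells (1–5 × 10^5/well) were cultured 12 h, then exposed to 10 μM drug at 37 °C for 2, 6 and 12 h (n = 3). Cells were detached with trypsin-EDTA, pelleted and washed three times with ice-cold PBS. Drug was extracted overnight at −20 °C in ice-cold 70% methanol, and supernatants were analysed by LC-MS.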

[9] = Drug metabolism in hamster spleen assessed as NTP metabolite formation at 10 mg/kg, iv measured upto 24 hrs by LC-MS/MS analysis; assay type: ADME, organism-based, Cricetulus griseus; settings: chinese hamster, in vivo; summary of the method: as §1
[10] = system: SARS-CoV-2; assay: Antiviral activity against SARS-CoV-2 infected in African green monkey Vero E6 cells assessed as reduction in viral titer incubated for 2 days by CellTiter-Glo assay; assay type: functional, organism-based; settings: Severe acute respiratory syndrome coronavirus 2; Vero 76; time 2.0 day
[11] = system: SARS-CoV-2; assay: Antiviral activity against SARS-CoV-2 gamma P.1 infected in African green monkey Vero E6 cells assessed as protection against virus-induced cytopathic effect incubated for 2 days by CellTiter-Glo assay; assay type: functional, organism-based; settings: Severe acute respiratory syndrome coronavirus 2, gamma P.1, Vero 76, 48 h
[12] = Prodrug activation in human Calu-3 cells assessed as NTP release at 10 uM measured upto 12 hrs by LC-MS analysis; assay type: cell-based; settings: calu-3, 12 h; summary of the method: as §2
[13] = Drug metabolism in hamster lung assessed as NTP metabolite formation at 10 mg/kg, iv measured upto 24 hrs by LC-MS/MS analysis; assay type: ADME, organism-based, Cricetulus griseus; settings: chinese hamster, in vivo; summary of the method: as §1
[14] = Drug accumulation in hamster liver at 10 mg/kg, iv measured upto 24 hrs by LC-MS/MS analysis; assay type: ADME, organism-based, Cricetulus griseus; settings: chinese hamster, in vivo
Summary of the method: (§3)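 Catheterized female hamsters received 10 mg/kg iv at 2 mg/mL. The remdesivir vehicle was 15% cyclodextrin at pH 3–3.5; the test prodrug was given in cyclodextrin or albumin formulation. Two animals per group were sacrificed at 0.5, 1, 4, 7 and 24 h. Tissues were homogenized in 5-fold 70% methanol with internal standard and supernatants analysed by LC-MS against 5–5000 ng/mL standard curves.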

[15] = Drug accumulation in hamster kidney at 10 mg/kg, iv measured upto 24 hrs by LC-MS/MS analysis; assay type: ADME, organism-based, Cricetulus griseus; settings: chinese hamster, in vivo; summary of the method: as §3
[16] = Drug metabolism in hamster lymph node assessed as NTP metabolite formation at 10 mg/kg, iv measured upto 24 hrs by LC-MS/MS analysis; assay type: ADME, organism-based, Cricetulus griseus; settings: chinese hamster, in vivo; summary of the method: as §1
[17] = system: SARS-CoV-2; assay: Antiviral activity against SARS-CoV-2 delta B.1.617.2 infected in African green monkey Vero E6 cells assessed as protection against virus-induced cytopathic effect incubated for 2 days by CellTiter-Glo assay; assay type: functional, organism-based; settings: Severe acute respiratory syndrome coronavirus 2, delta B.1.617.2, Vero 76, 48 h
[18] = system: SARS-CoV-2; assay: Antiviral activity against SARS-CoV-2 beta B.1.351 infected in African green monkey Vero E6 cells assessed as protection against virus-induced cytopathic effect incubated for 2 days by CellTiter-Glo assay; assay type: functional, organism-based; settings: Severe acute respiratory syndrome coronavirus 2, beta B.1.351, Vero 76, 48 h
[19] = system: Vero 76; assay: Cytotoxicity against African green monkey Vero E6 cells at 10 uM; assay type: toxicity, cell-based; settings: chlorocebus sabaeus, vero 76, 10 µM
[20] = system: SARS-CoV-2; assay: Antiviral activity against SARS-CoV-2 infected in African green monkey Vero E6 cells assessed as protection against virus-induced cytopathic effect incubated for 2 days by CellTiter-Glo assay; assay type: functional, organism-based; settings: Severe acute respiratory syndrome coronavirus 2, Vero 76, 48 h
[21] = Prodrug activation in human Calu-3 cells assessed as NUC release at 10 uM measured upto 12 hrs by LC-MS analysis; assay type: cell-based; settings: calu-3, 12 h; summary of the method: as §2
[22] = system: SARS-CoV-2; assay: Antiviral activity against SARS-CoV-2 alpha B.1.1.7 infected in African green monkey Vero E6 cells assessed as protection against virus-induced cytopathic effect incubated for 2 days by CellTiter-Glo assay; assay type: functional, organism-based; settings: Severe acute respiratory syndrome coronavirus 2, alpha B.1.1.7, Vero 76, 48 h

SMILES	half-life [1] [min]	half-life [2] [min]	half-life [3] [min]	half-life [4] [min]	half-life [5] [min]	half-life [6] [min]	Drug metabolism [7]	Drug metabolism [8]	Drug metabolism [9]	Activity [10]	EC50 [11] [µM]	Drug metabolism [12]	Drug metabolism [13]	Drug uptake [14] [%]	Drug uptake [15] [%]	Drug metabolism [16]	EC50 [17] [µM]	EC50 [18] [µM]	Activity [19]	EC50 [20] [µM]	other results
CCCCC/C=C\C/C=C\CCCCCCCCOC(=O)[C@H](C)NP(=O)(OC[C@H]1O[C@@](C#N)(c2ccc3c(N)ncnn23)[C@H](O)[C@@H]1O)Oc1cccc2ccccc12 (stereo not given in full)	3.44	13.6	61.8	271	19.7	286	–	–	–	–	–	–	–	–	–	–	–	–	–	–	–
CCC(CC)COC(=O)[C@H](C)N[P@](=O)(OC[C@H]1O[C@@](C#N)(c2ccc3c(N)ncnn23)[C@H](O)[C@@H]1O)Oc1ccccc1 [REMDESIVIR]	–	–	0.48	54.5	0.86	40.7	Metabolite_Detected	Metabolite_Detected	Metabolite_Detected	Active	3.7	Metabolite_Detected	Metabolite_Detected	80	80	Metabolite_Detected	9.2	32	Non-Toxic	3.3	Drug metabolism [21]: Metabolite_Detected; EC50 [22]: 4.7 µM
CCCCCCCCCCCCOC(=O)[C@H](C)NP(=O)(OC[C@H]1O[C@@](C#N)(c2ccc3c(N)ncnn23)[C@H](O)[C@@H]1O)Oc1ccccc1 (stereo not given in full)	–	–	2.72	71.2	4.29	47.1	–	–	–	–	–	–	–	–	–	–	–	–	–	–	–
C[C@H](NP(=O)(OC[C@H]1O[C@@](C#N)(c2ccc3c(N)ncnn23)[C@H](O)[C@@H]1O)Oc1cccc2ccccc12)C(=O)OCc1ccccc1 (stereo not given in full)	–	–	0.46	55.8	1.05	52.4	–	–	–	–	–	–	–	–	–	–	–	–	–	–	–
CCCCC/C=C\C/C=C\CCCCCCCCOC(=O)[C@H](C)NP(=O)(OC[C@H]1O[C@@](C#N)(c2ccc3c(N)ncnn23)[C@H](O)[C@@H]1O)Oc1ccccc1 (stereo not given in full)	1.03	8.65	16.2	128	8.33	192	Metabolite_Detected	Metabolite_Detected	Metabolite_Detected	Active	1.7	Metabolite_Detected	Metabolite_Detected	80	80	Metabolite_Detected	5.6	15.9	Non-Toxic	0.4	Drug metabolism [21]: Metabolite_Detected; EC50 [22]: 2.5 µM
CCCCCCCCCCCCOC(=O)[C@H](C)NP(=O)(OC[C@H]1O[C@@](C#N)(c2ccc3c(N)ncnn23)[C@H](O)[C@@H]1O)Oc1cccc2ccccc12 (stereo not given in full)	–	–	3.49	158	6.11	154	–	–	–	–	–	–	–	–	–	–	–	–	–	–	–
